# ChEMBL document CHEMBL4229550, “An antimycobacterial pleuromutilin analogue effective against dormant bacilli” (Bioorg Med Chem, 2018)
# Tests used:
# Vero = experiment: Cytotoxicity against African green monkey Vero cells assessed as reduction in cell viability after 72 hrs by MTT assay; assay type: cell-based; settings: Chlorocebus sabaeus
# Summary of the method: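 Vero cells were grown in complete EMEM with 10% FBS and exposed for 72 h to 0.78–200 µg/mL. The medium was then swapped for phenol-red-free EMEM and MTT was added. Formazan absorbance was read at 570 nm to give IC50.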
# [1] = tested on: Mycobacterium tuberculosis; experiment: Antibacterial activity against replicating Mycobacterium tuberculosis H37Rv incubated for 15 days under aerobic condition by MABA; assay type: functional; settings: 360 h, read-out: MIC100
# Summary of the method: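 Mtb H37Rv grown in 7H9/OADC at 37 °C with shaking to OD600 0.5. The 0.5-OD culture is exposed aerobically to serial dilutions for 15 days at 37 °C. Resazurin (0.02% stock) is then added for 4 h at 37 °C with shaking.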
# Erythrocyte = experiment: Hemolytic activity in sheep erythrocytes after 2 hrs; assay type: ADME, cell-based; settings: Ovis aries
# Summary of the method: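 Washed heparinized sheep erythrocytes at 3% in buffer pH 7.4 were treated with 2–200 µg/mL for 2 h at 37 °C with gentle shaking. Triton X-100 (0.01–1%) was the positive control and PEG:H2O diluent the negative control. Released hemoglobin was read at OD540 and % hemolysis calculated against both controls.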
# [2] = Selectivity index, ratio of IC50 for African green monkey Vero cells to MIC100 for replicating Mycobacterium tuberculosis H37Rv by MABA; assay type: toxicity; settings: read-out: Selectivity Index
# Summary of the method: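 Vero cells are cultured in EMEM with 10% FBS and exposed for 72 h to 0.78–200 µg/mL. Medium is switched to phenol-red-free EMEM, MTT is added, and formazan is read at 570 nm to give IC50. The selectivity index is Vero IC50 divided by the MABA MIC.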
Compound,IC50 (Vero) [µg/mL],MIC [1] [µg/mL],IC50 (Erythrocyte) [µM],selectivity ratio [2]
CCCCCCCCCCCCC/C=C/C(=O)N[C@H]1[C@H](O[C@H]2O[C@H](CO)[C@@H](O)[C@H](O)[C@H]2NC(C)=O)O[C@H](CC(O)[C@H]2O[C@@H](n3ccc(=O)[nH]c3=O)[C@H](O)[C@@H]2O)[C@H](O)[C@@H]1O (stereo partly specified),0.18,12.5,15,–
CC[C@@H](CO)NCCN[C@@H](CC)CO [ETHAMBUTOL],> 200,0.78,–,> 256
